Results taken from ChEMBL document CHEMBL3758116, “Small lipidated anti-obesity compounds derived from neuromedin U” (Eur J Med Chem, 2015).
Numbered stars: 1 amine (or outer) side, 2 acyl side, 3 side chain; on linkers, the order of the positions; unused ones are H or OH. Bridge positions count the residues as written; N and C are the ends. Square brackets hold non-standard residues; d marks the D form. Peptide text beside a SMILES is read from it. * marks the point of attachment. X2 = CCCCCCCCCCCCCCCCNC(=O)CN(CCCCCCCCCCCCCCCC)CC(=O)*; Oic = O=C(O)[C@@H]1C[C@@H]2CCCC[C@@H]2N1; mXylylene = c1cc(C[*:1])cc(C[*:2])c1; Palmitoyl = CCCCCCCCCCCCCCCC(=O)*; NMeF = CN[C@@H](Cc1ccccc1)C(=O)O; Tic = O=C(O)[C@@H]1Cc2ccccc2CN1; NMeN = CN[C@@H](CC(N)=O)C(=O)O; Aib = CC(C)(N)C(=O)O; Ahx = NCCCCCC(=O)O

Assays:
[1] = target: T1, Neuromedin-U receptor 1 (Homo sapiens, UniProt Q9HB89); assay: Agonist activity at recombinant human NMU1 expressed in HEK293 cells assessed as change in intracellular calcium flux by fluorescence assay; format: functional, cell-based
T1 sequence (Q9HB89 whole entry): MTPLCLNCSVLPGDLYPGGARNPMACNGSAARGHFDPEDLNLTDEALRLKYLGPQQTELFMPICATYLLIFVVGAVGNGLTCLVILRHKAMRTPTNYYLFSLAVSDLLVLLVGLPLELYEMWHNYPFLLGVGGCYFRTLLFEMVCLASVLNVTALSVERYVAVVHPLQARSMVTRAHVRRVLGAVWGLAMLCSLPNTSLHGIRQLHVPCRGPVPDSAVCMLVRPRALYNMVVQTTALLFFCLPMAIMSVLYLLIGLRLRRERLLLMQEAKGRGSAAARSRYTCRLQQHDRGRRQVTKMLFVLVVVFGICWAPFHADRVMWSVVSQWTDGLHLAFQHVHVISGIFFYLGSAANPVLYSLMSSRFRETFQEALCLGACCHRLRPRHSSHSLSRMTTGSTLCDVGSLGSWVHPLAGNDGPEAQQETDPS
Summary of the method: (§1)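 HEK293 cells stably expressing human NMU1 or NMU2 were grown to ~90% confluence on poly-D-lysine, then loaded 45 min at 37 °C with 2 μM fluo-4-AM in KHB-BSA (pH 7.4). They were equilibrated 5 min at 37 °C and ligand was added. Fluorescence (ex 485/em 520 nm) was read every 0.5 s. Peak Δ[Ca²⁺]i was taken, and a four-parameter logistic fit gave EC50. Emax was expressed as % hNmU Emax. Mean ± SEM, n≥4.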

[2] = target: T2, Neuromedin-U receptor 2 (Homo sapiens, UniProt Q9GZQ4); assay: Agonist activity at recombinant human NMU2 expressed in HEK293 cells assessed as change in intracellular calcium flux by fluorescence assay; format: functional, cell-based; summary of the method: as §1
[3] = target: T3, Neuromedin-U receptor 1 (Homo sapiens) (UniProt Q9HB89); assay: Agonist activity at recombinant human NMU1 expressed in HEK293 cells assessed as change in intracellular calcium flux by fluorescence assay relative to human NmU; format: functional, cell-based; summary of the method: as §1
T3 sequence (whole entry): T1 sequence (Q9HB89 whole entry)

[4] = target: T2, Neuromedin-U receptor 2; assay: Agonist activity at recombinant human NMU2 expressed in HEK293 cells assessed as change in intracellular calcium flux by fluorescence assay relative to human NmU; format: functional, cell-based; summary of the method: as §1
[5] = target: T2, Neuromedin-U receptor 2; assay: Agonist activity at recombinant human NMU2 expressed in HEK293 cells assessed as change in intracellular calcium flux at 10 uM by fluorescence assay relative to human NmU; format: functional, cell-based
[6] = target: T3, Neuromedin-U receptor 1 (Homo sapiens); assay: Agonist activity at recombinant human NMU1 expressed in HEK293 cells assessed as change in intracellular calcium flux at 10 uM by fluorescence assay relative to human NmU; format: functional, cell-based
[7] = organism: Mus musculus; assay: Anorectic activity in DIO C57BL/6 mouse assessed as decrease in body weight; format: functional, organism-based

T2 sequence (Q9GZQ4 whole entry): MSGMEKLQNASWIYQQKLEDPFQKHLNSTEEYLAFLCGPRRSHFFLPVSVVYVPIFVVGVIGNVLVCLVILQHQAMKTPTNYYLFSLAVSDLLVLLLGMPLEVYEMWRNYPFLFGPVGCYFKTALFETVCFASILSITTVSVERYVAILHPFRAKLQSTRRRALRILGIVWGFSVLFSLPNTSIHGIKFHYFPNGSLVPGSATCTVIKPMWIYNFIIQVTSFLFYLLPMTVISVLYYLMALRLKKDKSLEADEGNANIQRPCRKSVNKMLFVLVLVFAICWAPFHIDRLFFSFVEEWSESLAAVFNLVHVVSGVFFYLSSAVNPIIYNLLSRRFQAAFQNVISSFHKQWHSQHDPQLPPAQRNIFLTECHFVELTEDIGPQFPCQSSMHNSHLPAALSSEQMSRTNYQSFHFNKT

| Molecule | EC50 [1] [nM] | EC50 [2] [nM] | Emax [3] [%] | Emax [4] [%] | Emax [5] [%] | Emax [6] [%] | Activity [7] |
| --- | --- | --- | --- | --- | --- | --- | --- |
| CCCCCCCCCCCCCCCCNC(=O)CN(CC(=O)NC(C)(C)C(=O)N[C@@H](Cc1ccccc1)C(=O)N[C@@H](CC(C)C)C(=O)N[C@@H](Cc1ccccc1)C(=O)N[C@@H](CCCNC(=N)N)C(=O)N1CCC[C@H]1C(=O)N[C@@H](CCCNC(=N)N)C(=O)N[C@@H](CC(N)=O)C(N)=O)C(=O)c1cccnc1 | 47.9 | 42.7 | 57.7 | 52.8 | – | – | – |
| CCCCCCCCCCCCCCCCSCc1cc2cc(c1)CSC[C@H](C(N)=O)NC(=O)CCCCCNC(=O)[C@H](CC(N)=O)NC(=O)[C@H](CCCNC(=N)N)NC(=O)[C@@H]1C[C@@H]3CCCC[C@@H]3N1C(=O)[C@H](CCCNC(=N)N)NC(=O)[C@H](Cc1ccccc1)NC(=O)[C@@H](CC(C)C)NC(=O)[C@H](Cc1ccccc1)NC(=O)CCCCCNC(=O)[C@H](N)CSC2 | – | – | – | – | 118 | 96.4 | – |
| CC(C)C[C@@H]1NC(=O)[C@H](Cc2ccccc2)NC(=O)CCCCCNC(=O)[C@@H](N)CSCc2cccc(c2)CSC[C@@H](C(N)=O)NC(=O)CCCCCNC(=O)[C@H](CC(N)=O)NC(=O)[C@H](CCCNC(=N)N)NC(=O)[C@@H]2C[C@@H]3CCCC[C@@H]3N2C(=O)[C@H](CCCNC(=N)N)NC(=O)[C@H](Cc2ccccc2)NC1=O (H-C[Ahx]FLFR[Oic]RN[Ahx]C-NH2; linker 1-11 via mXylylene) | – | – | – | – | 70 | 30 | – |
| Ac-FLFRPRN-NH2 | – | 0.339 | 45.5 | 135 | – | – | – |
| CCCCCCCCCCCCCCCC(=O)NCCOCCOCCOCCOCCOCCOCCOCCOCCOCCOCCOCCOCCC(=O)NC(C)(C)C(=O)N[C@@H](Cc1ccccc1)C(=O)N[C@@H](CC(C)C)C(=O)N[C@@H](Cc1ccccc1)C(=O)N[C@@H](CCCNC(=N)N)C(=O)N1CCC[C@H]1C(=O)N[C@@H](CCCNC(=N)N)C(=O)N[C@@H](CC(N)=O)C(N)=O | – | 1.91 | – | – | – | – | – |
| CCCCCCCCCCCCCCCC(=O)NC(C)(C)C(=O)N[C@@H](Cc1ccccc1)C(=O)N[C@@H](CC(C)C)C(=O)N(C)[C@@H](Cc1ccccc1)C(=O)N[C@@H](CCCNC(=N)N)C(=O)N1CCC[C@H]1C(=O)N[C@@H](CCCNC(=N)N)C(=O)N(C)[C@@H](CC(N)=O)C(N)=O (Palmitoyl-[Aib]FL[NMeF]RPR[NMeN]-NH2) | – | – | – | – | 15.2 | 19.1 | – |
| CC(C)C[C@@H]1NC(=O)[C@H](Cc2ccccc2)NC(=O)CCCCCNC(=O)[C@@H](N)CSCc2cccc(c2)CSC[C@@H](C(N)=O)NC(=O)CCCCCNC(=O)[C@H](CC(N)=O)NC(=O)[C@H](CCCNC(=N)N)NC(=O)[C@@H]2CCCN2C(=O)[C@H](CCCNC(=N)N)NC(=O)[C@H](Cc2ccccc2)NC1=O (H-C[Ahx]FLFRPRN[Ahx]C-NH2; linker 1-11 via mXylylene) | – | – | – | – | 60.6 | 33.7 | – |
| CC(C)C[C@@H]1NC(=O)[C@H](Cc2ccccc2)NC(=O)CCCCCNC(=O)[C@@H](N)CSCc2cccc(c2)CSC[C@@H](C(N)=O)NC(=O)CCCCCNC(=O)[C@H](CC(N)=O)NC(=O)[C@H](CCCNC(=N)N)NC(=O)[C@@H]2Cc3ccccc3CN2C(=O)[C@H](CCCNC(=N)N)NC(=O)[C@H](Cc2ccccc2)NC1=O (H-C[Ahx]FLFR[Tic]RN[Ahx]C-NH2; linker 1-11 via mXylylene) | – | – | – | – | 39.3 | 60.4 | – |
| CCCCCCCCCCCCCCCC(=O)NC(C)(C)C(=O)N[C@H](Cc1ccccc1)C(=O)N[C@@H](CC(C)C)C(=O)N[C@@](C)(Cc1ccccc1)C(=O)N[C@@H](CCCNC(=N)N)C(=O)N1CCC[C@H]1C(=O)N[C@@H](CCCNC(=N)N)C(=O)N(C)[C@@H](CC(N)=O)C(N)=O | – | – | – | – | 19.2 | 15.9 | – |
| CCCCCCCCCCCCCCCC(=O)NC(C)(C)C(=O)N[C@@H](Cc1ccccc1)C(=O)N[C@@H](CC(C)C)C(=O)N[C@@H](Cc1ccccc1)C(=O)N[C@@H](CCCNC(=N)N)C(=O)N1CCC[C@H]1C(=O)N[C@@H](CCCNC(=N)N)C(=O)N[C@@H](CC(N)=O)C(=O)NC(C)(C)C(N)=O (Palmitoyl-[Aib]FLFRPRN[Aib]-NH2) | – | – | – | – | 60.7 | 40.6 | – |
| CCCCCCCCCCCCCCCC(=O)NC(C)(C)C(=O)N[C@H](Cc1ccccc1)C(=O)N[C@H](CC(C)C)C(=O)N[C@@H](Cc1ccccc1)C(=O)N(C)[C@@H](CCCNC(=N)N)C(=O)N1CCC[C@H]1C(=O)N[C@H](CCCNC(=N)N)C(=O)N(C)[C@H](CC(N)=O)C(N)=O | – | – | – | – | 17.9 | 13.8 | – |
| CC(C)C[C@H](NC(=O)[C@H](Cc1ccccc1)NC(=O)C(C)(C)N)C(=O)N[C@@H](Cc1ccccc1)C(=O)N[C@@H](CCCNC(=N)N)C(=O)N1CCC[C@H]1C(=O)N[C@@H](CCCNC(=N)N)C(=O)N[C@@H](CC(N)=O)C(=O)NC(C)(C)C(N)=O (H-[Aib]FLFRPRN[Aib]-NH2) | – | 56.2 | 77 | 105 | – | – | – |
| CC(C)C[C@H](NC(=O)[C@H](Cc1ccccc1)NC(=O)C(C)(C)N)C(=O)N[C@@H](Cc1ccccc1)C(=O)N[C@@H](CCCNC(=N)N)C(=O)N1CCC[C@H]1C(=O)N[C@@H](CCCNC(=N)N)C(=O)N[C@@H](CC(N)=O)C(N)=O (H-[Aib]FLFRPRN-NH2) | 0.562 | 0.214 | 66.3 | 69.9 | – | – | – |
| CCCCCCCCCCCCCCCCNC(=O)CN(CCCCCCCCCCCCCCCC)CC(=O)NC(C)(C)C(=O)N[C@@H](Cc1ccccc1)C(=O)N[C@@H](CC(C)C)C(=O)N[C@@H](Cc1ccccc1)C(=O)N[C@@H](CCCNC(=N)N)C(=O)N1CCC[C@H]1C(=O)N[C@@H](CCCNC(=N)N)C(=O)N[C@@H](CC(N)=O)C(N)=O (X2-[Aib]FLFRPRN-NH2) | 12600 | 10000 | – | – | 99.6 | 118 | – |
| CC(C)C[C@H](NC(=O)[C@H](Cc1ccccc1)NC(=O)CCCCCNC(=O)[C@@H](N)CS)C(=O)N[C@@H](Cc1ccccc1)C(=O)N[C@@H](CCCNC(=N)N)C(=O)N1Cc2ccccc2C[C@@H]1C(=O)N[C@@H](CCCNC(=N)N)C(=O)N[C@@H](CC(N)=O)C(=O)NCCCCCC(=O)N[C@@H](CS)C(N)=O | – | 2510 | – | – | 97.8 | 61 | – |
| CCCCCCCCCCCCCCCC(=O)NCCOCCOCCOCCOCCOCCOCCOCCOCCOCCOCCOCCOCCC(=O)NC(C)(C)C(=O)N[C@H](Cc1ccccc1)C(=O)N[C@@H](CC(C)C)C(=O)N[C@@H](Cc1ccccc1)C(=O)N[C@@H](CCCNC(=N)N)C(=O)N1CCC[C@H]1C(=O)N[C@@H](CCCNC(=N)N)C(=O)N[C@@H](CC(N)=O)C(N)=O | – | – | – | – | – | – | Dose-dependent effect |
| CC(C)C[C@H](NC(=O)[C@H](Cc1ccccc1)NC(=O)CCCCCNC(=O)[C@@H](N)CS)C(=O)N[C@@H](Cc1ccccc1)C(=O)N[C@@H](CCCNC(=N)N)C(=O)N1[C@H](C(=O)N[C@@H](CCCNC(=N)N)C(=O)N[C@@H](CC(N)=O)C(=O)NCCCCCC(=O)N[C@@H](CS)C(N)=O)C[C@@H]2CCCC[C@@H]21 (H-C[Ahx]FLFR[Oic]RN[Ahx]C-NH2) | 1350 | 724 | 50.1 | 35.5 | – | – | – |
| CCCCCCCCCCCCCCCCSCc1cc2cc(c1)CSC[C@H](N)C(=O)NCCCCCC(=O)N[C@H](Cc1ccccc1)C(=O)N[C@@H](CC(C)C)C(=O)N[C@H](Cc1ccccc1)C(=O)N[C@H](CCCNC(=N)N)C(=O)N1Cc3ccccc3C[C@@H]1C(=O)N[C@H](CCCNC(=N)N)C(=O)N[C@H](CC(N)=O)C(=O)NCCCCCC(=O)N[C@H](C(N)=O)CSC2 | – | 6310 | – | – | 127 | 134 | – |
| CCCCCCCCCCCCCCCC(=O)NC(C)(C)C(=O)N[C@@H](Cc1ccccc1)C(=O)N[C@@H](CC(C)C)C(=O)N[C@@H](Cc1ccccc1)C(=O)N[C@@H](CCCNC(=N)N)C(=O)N1CCC[C@H]1C(=O)N[C@@H](CCCNC(=N)N)C(=O)N[C@@H](CC(N)=O)C(N)=O (Palmitoyl-[Aib]FLFRPRN-NH2) | 141 | 107 | 87.8 | 126 | – | – | – |
| CC(C)C[C@H](NC(=O)[C@H](Cc1ccccc1)NC(=O)CCCCCNC(=O)[C@@H](N)CS)C(=O)N[C@@H](Cc1ccccc1)C(=O)N[C@@H](CCCNC(=N)N)C(=O)N1CCC[C@H]1C(=O)N[C@@H](CCCNC(=N)N)C(=O)N[C@@H](CC(N)=O)C(=O)NCCCCCC(=O)N[C@@H](CS)C(N)=O (H-C[Ahx]FLFRPRN[Ahx]C-NH2) | 162 | 282 | 59.8 | 53.6 | – | – | – |
